Experimental data published in ChEMBL document CHEMBL1151459, “Bile and unsaturated fatty acids inhibit the binding of cholera toxin and Escherichia coli heat-labile enterotoxin to GM1 receptor” (Antimicrob Agents Chemother, 2008).
Calls of active or inactive are those of the source. The rule behind the calls is not given here.

Tests used:
Oryctolagus cuniculus [1] = species on record: Oryctolagus cuniculus; assay: Inhibition of intestinal fluid accumulation in rabbit ligated ileal loop model injected in presence of cholera toxin after 16 hrs; format: functional; conditions: Ileum
Vibrio cholerae [2] = assay: Blockade of anti-CT antibody binding site of Vibrio cholerae cholera toxin preincubated for 15 mins before addition of anti-CT immunoglobulin G by immunoprecipitation-based SDS-PAGE
Vibrio cholerae [3] = assay: Binding affinity to Vibrio cholerae cholera toxin assessed as apparent isoelectric point at 100 mM by isoelectric focusing analysis (isoelectric point Rvb=6.8)
Vibrio cholerae [4] = assay: Binding affinity to Vibrio cholerae cholera toxin assessed as decrease in fluorescence intensity by fluorescence emission spectroscopy
Oryctolagus cuniculus [5] = species on record: Oryctolagus cuniculus; assay: Inhibition of intestinal fluid accumulation in rabbit ligated ileal loop model at 3.3 mM injected in presence of cholera toxin after 16 hrs; format: functional; conditions: Ileum
Oryctolagus cuniculus [6] = species on record: Oryctolagus cuniculus; assay: Inhibition of intestinal fluid accumulation in rabbit ligated ileal loop model at 21 mM injected in presence of heat labile enterotoxin after 16 hrs; format: functional; conditions: Ileum
In short: (§1)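 Rabbits were starved overnight with free access to water, then anesthetized. The ileum was tied into consecutive 7-cm loops proximal to the mesoappendix. LT-containing cell lysate (750 μl) was injected alone or with sodium linolate. After 16 h the fluid in each loop was collected and expressed as ml per cm loop length. Results are means ± SD of three independent experiments.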

Vibrio cholerae [7] = assay: Binding affinity to Vibrio cholerae cholera toxin assessed as inhibition of cholera toxin binding to ganglioside GM1 receptor relative to ganglioside GM1 receptor antagonist […]
Escherichia coli = assay: Binding affinity to enterotoxigenic Escherichia coli 12566 heat-labile enterotoxin assessed as inhibition of heat-labile enterotoxin binding to ganglioside GM1 receptor
In short: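 A clarified sonicated PBS lysate of E. coli 12566 containing LT (90 μl) was incubated with or without ligand in 100 μl for 15 min at room temperature. Samples were serially diluted onto immobilized GM1 and detected by ELISA with polyclonal rabbit anti-CT serum as primary antibody.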

[8] = Binding affinity to Vibrio cholerae cholera toxin assessed as inhibition of cholera toxin binding to ganglioside GM1 receptor treated 15 mins before receptor addition by ELISA
[9] = Binding affinity to Vibrio cholerae cholera toxin assessed as quenching of intrinsic fluorescence by two-state binding model assay
[10] = Inhibition of intestinal fluid accumulation in rabbit ligated ileal loop model assessed as fluid level at 1.65 mM injected in presence of cholera toxin after 16 hrs (RVb=1.6 +/- 0.2 ml/cm); format: functional, Oryctolagus cuniculus, Ileum
[11] = Inhibition of intestinal fluid accumulation in rabbit ligated ileal loop model assessed as fluid level at 10.5 mM injected in presence of heat labile enterotoxin after 16 hrs (RVb=5.5 +/- 1 ml); format: functional, Oryctolagus cuniculus, Ileum; in short: as §1

| SMILES | inhibition (Escherichia coli) | IC50 [8] [µM] | Kd [9] [µM] | other results |
| --- | --- | --- | --- | --- |
| CCCCC/C=C\C/C=C\CCCCCCCC(=O)O | Active | – | – | Activity (Oryctolagus cuniculus [1]): Dose-dependent effect; Activity (Vibrio cholerae [2]): inactive; Activity (Vibrio cholerae [3]): Active; Activity (Vibrio cholerae [4]): Active; inhibition (Oryctolagus cuniculus [5]): Active; Activity (Oryctolagus cuniculus [6]): Active; Ratio (Vibrio cholerae [7]): 200 |
| CCCCC/C=C\C/C=C\C/C=C\C/C=C\CCCC(=O)O [ARACHIDONIC ACID] | Active | 380 | 180 | – |
| CCCCC/C=C\C/C=C\CCCCCCCC(=O)O [LINOLEIC ACID] | – | 410 | – | – |
| CCCCCCCC/C=C\CCCCCCCC(=O)O [OLEIC ACID] | Active | 410 | 160 | – |
| CCCCCCCCCCCCCCCC(=O)O [PALMITIC ACID] | – | 5800 | – | – |
| CCCCC/C=C\C/C=C\CCCCCCCC(=O)[O-].[Na+] [SODIUM LINOLATE] | – | – | 130 | Activity [10]: 0.76 mL/cm; Activity [11]: 1 mL |
| CCCCCCCCCCCCCCCCCC(=O)O [STEARIC ACID] | – | 5270 | – | – |
